Reference: ChEMBL document CHEMBL4513216, “Probing the Open Global Health Chemical Diversity Library for Multistage-Active Starting Points for Next-Generation Antimalarials” (ACS Infect Dis, 2020)

Assay: Toxicity liver stage against HepG2, at 10uM
Format: cell-based
Design: test concentration 10 uM, cell line HepG2-A16-CD81EGFP
Details: human, HepG2-A16-CD81EGFP cells; read-out: INHIBITION
Outline: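 Uninfected HepG2-A16-CD81EGFP cells, 3 × 10^3 per well, 1536-well, plated on prespotted compound at 10 μM final, parasite-free screening media added to match infected plates; puromycin 10 μM positive, DMSO 0.5% negative; run in parallel with 48 h PbLuc assay at 37 °C, 5% CO2; viability by CellTiter-Glo luminescence, normalized to controls.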

SMILES | cytotoxicity at 10 µM
CCOCCC(=O)NCC1COc2c(cccc2OC)C1 (stereo not drawn) | -142%
OC(CNC1CCOCC1)c1cccc(OCc2ccccc2)c1 (stereo not drawn) | -10.3%
COCCN1C(=O)C[C@H]2[C@H]1CCN2Cc1ccc(OC)cc1 | 1.47%
CC(CCc1cccc(F)c1)NC(=O)NCc1ncnn1C (stereo not drawn) | 12.2%
COc1ccc(-c2cn([C@H](CO)CC(C)C)nn2)cn1 | -2.03%
Cc1ccc(S(=O)(=O)N2CC[C@@H](O)C2)c(F)c1 | -10.2%
CC(C)[C@@H]1CN(c2ncc(F)cn2)C[C@H]1NC(=O)N(C)C | -4.03%
Cc1cnc(CN2CCCC2c2noc(C3CC3)n2)cn1 (stereo not drawn) | -13.5%
CN(Cc1cnn(C)c1)C(=O)NCCc1ccc2c(c1)OCCO2 | -15.4%
O=C(NCc1ccc(Br)cc1)NCC1CCOC1 (stereo not drawn) | -4.51%
O=C(CC1[C@H]2CN(Cc3ccncc3)C[C@@H]12)N1CCCC1 (stereo partly drawn) | 2.58%
CN(C)CCNC(=O)c1cc(-c2cnc(N3CCOCC3)nc2)cn1C | -78.2%
Cc1oncc1C(=O)N1CC2CC1(C(=O)N1CCCC1)C2 | 4.91%
Cc1sc2ncc(-c3ccnc(NC4CCN(C)CC4)n3)c(=O)n2c1C | -7.75%
Cc1cc(C)n(CC2CCCN2CC(=O)N(C)CCC#N)n1 (stereo not drawn) | -14.8%
Cc1ncc2c(n1)CN(CC(=O)N1CCc3sccc3C1)CC2 | 4.68%
CS(=O)(=O)N1CCCC12CCN(Cc1nccs1)C2 (stereo not drawn) | 2.26%
O=C(COC1CCCCC1)N1CCCC(n2ccnc2)C1 (stereo not drawn) | -19.7%
CN(Cc1cnccn1)c1cncc(Br)c1 | -8.46%
CN(Cc1csc(-c2ccccc2)n1)Cc1ncccc1C(=O)O | 6.03%
Cc1nccn1-c1ccc(C(C)NCCc2ccccn2)cc1 (stereo not drawn) | 10.4%
COc1ccc(S(=O)(=O)Nc2cnc(N(C)C)nc2)cc1 | -4.45%
CN(C)CC(=O)N1Cc2nc(C(=O)NCc3ccncc3)oc2C1 | -8.58%

SMILES | cytotoxicity at 10 µM
O=C(CSc1ccc2c(c1)OCCO2)NS(=O)(=O)c1ccccc1Br | -4.62%
Cc1ccn(-c2ccccc2NCc2ccccn2)n1 | -9.99%
CN(C)C(=O)CN1CCN(C(=O)c2cnn(-c3ccccc3Cl)c2)CC1 | -3.67%
CCOCCN1CCN(CC2(O)CCCCC2)CC1 | 1.34%
COC(=O)CN1CCN(c2nc3c(s2)c(C)nn3C)C(C)C1=O (stereo not drawn) | 3.27%
CCCOC1CCCN(Cc2nc(-c3ccc(F)cc3F)oc2C)C1 (stereo not drawn) | -51.1%
COCC(=O)N1CCC(c2cncc(-c3cccc(F)c3)n2)CC1 | -11.3%
CSc1nc2cc(C)n(CC(N)=O)c2c(=O)n1CC(C)C | -11.3%
CCc1nnc(Nc2cc(C)nc(C3CN(C(=O)C(C)C)CCO3)c2)s1 (stereo not drawn) | 7.25%
Cc1cncc(C2CCCN(C(=O)c3cnco3)C2)n1 (stereo not drawn) | -6.94%
COC(=O)NCCC(=O)NC(C)Cc1cccc(Br)c1 (stereo not drawn) | -15.8%
O=c1cc(Cn2cncn2)nc2n1CCCN(CC1CCOCC1)C2 | 7.77%
CC(C)NC[C@H]1COCc2nc3cccnc3n21 | -5.38%
O=C(c1csc(-c2ccc(C(F)(F)F)cc2)n1)N1CCCNCC1 | 6.24%
O=C(C1SCCc2sccc21)N1CCN(CC(F)F)CC1 (stereo not drawn) | -4.5%
COc1ccc(C(=O)Nc2ccc3c(c2)C(=O)NC3)cc1Br | 3.53%
CO[C@H]1CCN(C(=O)Cc2ccsc2)[C@@H]2CN(CC3CC3)C[C@H]12 | 6.35%
CNC(=O)COc1c(F)cc(Br)cc1C(C)=O | 1.44%
Nc1cc(N2CCCC2c2cnccn2)ncn1 (stereo not drawn) | 0.153%
CCN1CCCC1(C)c1nc(C)cc(N)n1 (stereo not drawn) | -2.17%
Cc1nc(CN2CCO[C@H]3[C@@H](Oc4ccccn4)CC[C@@H]32)cs1 | 2.4%
Cc1nc(CN2CCCN(C(=O)COCC3CC3)CC2)cs1 | -11%
COCCc1noc(CN2CC(C)(c3ccccc3)CCC2=O)n1 (stereo not drawn) | 3.1%

SMILES | cytotoxicity at 10 µM
COCCCNC(=O)c1cc(-c2cnc(N(C)C)nc2)cn1CC1CC1 | 2.28%
COC(=O)c1ccc(C2CC(=O)Oc3cc(C)[nH]c(=O)c32)cc1 (stereo not drawn) | -3.86%
CN(Cc1cccc(Cl)c1)S(=O)(=O)N1CCOCC1 | -8.2%
CN1CCCC1CNC(=O)CCCOc1cccc(F)c1 (stereo not drawn) | -9.54%
CC(=O)NCC1CCC2(CCN(c3nccc(C4CCCC4)n3)CC2)O1 (stereo not drawn) | -4.43%
CC(C)CNC(=O)c1ccc2c(=O)n(-c3ccccc3)cnc2c1 | -5.52%
Cn1ccnc1COc1ccc(CSc2nnnn2C2CC2)cc1 | -0.146%
COCCN1CC(=O)N2CC[C@@H](O)C[C@H]2C1=O | -8.03%
CC(C)c1cc(CSCCC(=O)O)no1 | -7.52%
CCN(CC)CCN(C)Cc1cn(C)nc1-c1ccc2c(c1)OCCO2 | 2.95%
O=C(c1ccc2c(c1)OCO2)N1C[C@H](OCC2CC2)[C@H]2COC[C@H]21 | -166%
CCc1nccn1-c1cncc(C2CCCN2)n1 (stereo not drawn) | -6.17%
CC(CNC(=O)NCc1ccc2c(c1)OCO2)CC1(C)OCCO1 (stereo not drawn) | -6.78%
COC(=O)[C@H]1CN(C(=O)NC(C)C)CCN1C(=O)c1cccs1 | -0.832%
C=C(C)COc1cccc(CNCc2nc3ccccc3c(=O)[nH]2)c1 | -40.9%
CCNc1ncc(C(=O)NCCc2ccc(C)c(C)c2)cn1 | -5.1%
O=C1CC(c2cccc(O)c2)c2sc(C(=O)O)c(-c3ccccc3)c2N1 (stereo not drawn) | 6.33%
O=C(NS(=O)(=O)Cc1ccon1)c1ccsc1 | -14.2%
CC(c1ccco1)N(C(=O)c1cc2c([nH]c1=O)CCCC2=O)C1CC1 (stereo not drawn) | -3.21%
CC(NCCCn1cccn1)c1ccc(N2CCCS2(=O)=O)cc1 (stereo not drawn) | -0.828%
O=C(c1ccc[nH]1)N1CCOCC12CCCC2 | 12.3%
Cn1cc(-c2cnc(N3CCCC3)nc2)cc1C(=O)N1CCOCC1 | -3.87%
CCCNC(=O)Nc1cccc2c1CCN(S(C)(=O)=O)C2 | -7.92%

SMILES | cytotoxicity at 10 µM
Cc1cnn(CCNCC(=O)N(C)C(C)c2ccccc2)c1 (stereo not drawn) | 8.83%
CCOCC1CCN(C(=O)Nc2ccc(-c3csnn3)cc2)C1 (stereo not drawn) | 13.7%
c1ccc(CN2CCc3c(CNc4nccs4)n[nH]c3C2)nc1 | -7.04%
O=C(Nc1nnc(C(F)F)s1)NC(CCO)c1cccs1 (stereo not drawn) | -3.44%
O=C1CCCc2cc(S(=O)(=O)NCc3ccccn3)ccc2N1 | 2.41%
COCc1nc2cc(NCc3csc(C)n3)ccc2o1 | 0.873%
CC(C)c1cc(C(=O)NCCN2CCCS2(=O)=O)n[nH]1 | -9.91%
CN(C)C(=O)COC[C@@]12CCC[C@@H]1CNC2 | 0.903%
Cc1nnc(CN(C)Cc2nc3c(s2)CCCC3)o1 | -1.42%
CSc1ccc(NC(=O)NCC(O)C2CC2)cc1F (stereo not drawn) | 6.32%
CCN1CC(C(=O)NCc2cccnc2-n2cccn2)CC1=O (stereo not drawn) | 0.796%
Cc1ccc2c(n1)N(Cc1ccncc1)CCN(S(C)(=O)=O)C2 | -77.2%
O=C(COC1CCCCC1)NS(=O)(=O)c1ccc2c(c1)OCCCO2 | 3.85%
CCc1nccn1C1CCCN(C(=O)c2cnc3onc(C)c3c2)C1 (stereo not drawn) | -15.9%
Cc1cc(C(=O)N[C@@H]2CCNC[C@H]2O)ccc1Cl | -18.4%
CN1CCOC(CNCCCOc2ccc(C#N)cc2)C1 (stereo not drawn) | 6.91%
Cc1c(C2CCCN(C(=O)C3CC3)C2)n2c(nc1=O)CCC2 (stereo not drawn) | -1.85%
Cc1nc(N2CCN(C)CC2)ncc1C(=O)N1CC(C)(C)C(C)(O)C1 (stereo not drawn) | 18.5%
NC1CC(C(F)(F)F)=NC=C1c1ccccc1 (stereo not drawn) | -9.16%
Cc1nc(CCNC(=O)c2cc(C(C)C)nn2C)sc1C | 22.4%
CCOc1nn(CC)cc1-c1nnc(SCc2cccnc2)n1C | 5.97%
CC(C)c1n[nH]c(C2CN(CC(=O)N(C)Cc3ccco3)CCO2)n1 (stereo not drawn) | -5.92%
O=C1CCCCCN1Cc1ncnn1Cc1c(F)cccc1Cl | 2.14%

SMILES | cytotoxicity at 10 µM
CSc1ccccc1NC(=O)N1C[C@@H](N(C)C)[C@H](c2ccc(C)cc2)C1 | -12%
CCOCCc1nc(CCc2ccccc2)n[nH]1 | 10.3%
N#Cc1ncn(CC(=O)N2CCCC2c2cccs2)n1 (stereo not drawn) | -21.7%
Oc1ccc(Cl)cc1CNCc1cccc(C(F)(F)F)c1 | -6.13%
O=C1CC(NCc2cnc(N3CCCC3)nc2)CN1c1ccccc1 (stereo not drawn) | -4.56%
CCc1oc(C(=O)N2CCC(N(CC)C(C)=O)C2)cc1CN(CC)CC (stereo not drawn) | 8.31%
Cc1n[nH]c(C)c1CC(=O)NCCc1ccccc1 | 13.7%
CCN1CC(C(=O)NCCc2csc(-c3ccncc3)n2)CC1=O (stereo not drawn) | -5.64%
COCC(=O)N1CCN(C(C)c2ncc(-c3ccccc3)o2)CC1 (stereo not drawn) | 5.66%
COc1ccnc(N2CCN(C(=O)c3cccc(C#N)c3)CC2)n1 | -18.2%
NC(=O)CN1CCC(C(=O)NCc2ccc3nonc3c2)CC1 | -0.969%
C=C(C)COc1cccc(CNC(COC)c2ccnn2C)c1 (stereo not drawn) | -3.57%
CCc1cc(CNC(=O)N2CCN(c3nc(C)c(C)s3)CC2)on1 | -11.6%
CCN1C[C@H]2C3(CCN(C(=O)NC(C)C)CC3)CC[C@@]2(C(=O)NC)C1 | -106%
CCOC(=O)[C@@H]1[C@@H](OC)C(=O)N(C)C12CCN(C(=O)C(CC)CC)CC2 | -0.00815%
CN(CC(=O)NC(Cc1ccsc1)c1cccnc1)Cc1ccccn1 (stereo not drawn) | 3.9%
Cc1nn(C)c(N(C)C)c1CNCCCN(C)S(C)(=O)=O | -4.07%
CCn1ncc(S(=O)(=O)NC(C)c2cc(OC)ccc2OC)c1C (stereo not drawn) | -4.48%
Cc1cc(C)n(-c2ccc(CNCc3ccc(F)c(F)c3)cn2)n1 | -8.77%
COc1cccc(CNC(=O)c2ccccc2-n2cnc(CN)c2)c1 | -17%
O=C(c1cc2ccccc2o1)N1CCN(Cn2cc(Cl)cn2)CC1 | 9.31%
